Data taken from ChEMBL document CHEMBL4382241, “Synthesis and evaluation of third generation vitamin D3 analogues as inhibitors of Hedgehog signaling” (Eur J Med Chem, 2019).
≈ marks a conversion by molar mass, not a printed value.

Key:
[1] = biological target: T1, Vitamin D3 receptor (Mus musculus) (UniProt P48281); assay: Activation of VDR in mouse C3H10T1/2 cells assessed as change in Cyp24A1 mRNA expression at 5 uM after 24 hrs by q-PCR analysis relative to control; assay type: cell-based
T1 sequence (whole entry): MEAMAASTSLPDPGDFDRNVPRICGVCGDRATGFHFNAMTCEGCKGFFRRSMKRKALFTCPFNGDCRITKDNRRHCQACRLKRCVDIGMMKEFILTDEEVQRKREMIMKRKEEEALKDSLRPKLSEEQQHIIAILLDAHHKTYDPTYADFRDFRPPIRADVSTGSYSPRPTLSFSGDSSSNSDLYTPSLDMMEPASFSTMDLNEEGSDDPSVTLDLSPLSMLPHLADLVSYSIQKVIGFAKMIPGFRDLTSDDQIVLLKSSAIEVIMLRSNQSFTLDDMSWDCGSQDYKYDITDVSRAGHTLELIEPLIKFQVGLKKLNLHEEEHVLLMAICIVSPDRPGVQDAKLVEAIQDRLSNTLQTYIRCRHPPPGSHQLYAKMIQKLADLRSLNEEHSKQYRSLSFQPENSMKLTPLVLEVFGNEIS

[2] = organism: Mus musculus; assay: Inhibition of Hedgehog signaling pathway in mouse C3H10T1/2 cells assessed as residual oxysterol-induced Gli1 mRNA expression at 5 uM after 24 hrs by q-PCR analysis relative to oxysterol alone
[3] = Inhibition of Hedgehog signaling pathway in mouse ASZ001 cells assessed as reduction in […] Gli1 mRNA expression after 48 hrs by q-PCR analysis; assay type: cell-based; settings: ASZ001, 48 h
[4] = biological target: T1, Vitamin D3 receptor (Mus musculus); assay: Activation of VDR in mouse ASZ001 cells assessed as change in Cyp24A1 mRNA expression at 5 uM after 48 hrs by q-PCR analysis relative to control; assay type: cell-based
[5] = Inhibition of Hedgehog signaling pathway in mouse C3H10T1/2 cells assessed as reduction in oxysterol-induced Gli1 mRNA expression after 24 hrs by q-PCR analysis; assay type: cell-based; settings: C3H 10T1/2, 24 h
[6] = biological target: T2, Vitamin D3 receptor (Mus musculus, UniProt P48281); assay: Activation of VDR in mouse ASZ001 cells assessed as change in Cyp24A1 mRNA expression after 48 hrs by q-PCR analysis; assay type: cell-based
T2 sequence (P48281 whole entry): T1 sequence (whole entry)
Procedure, shortened: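 In ASZ001 cells, full dose-response Cyp24A1 mRNA measurement by qPCR was done relative to DMSO control (1.0). EC50 values are mean ± SEM of at least two separate experiments performed in triplicate.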

[7] = Kinetic solubility of the compound in pH 7.4 phosphate buffered saline; assay type: physicochemical; settings: read-out: Kinetic_solubility
Procedure, shortened: (§1)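 Kinetic solubility was run in PBS at pH 4.0 and at pH 7.4 under a standard contract protocol. Compound concentration was measured by LC-MS/MS.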

[8] = Kinetic solubility of the compound in pH 4 phosphate buffered saline; assay type: physicochemical; settings: read-out: Kinetic_solubility; procedure, shortened: as §1
[9] = Clearance in human liver microsomes assessed per mg protein at 1 uM by LC-MS/MS analysis
[10] = Half life in human liver microsomes at 1 uM by LC-MS/MS analysis
[11] = tested on: Medulloblastoma cell; assay: Antiproliferative activity against medulloblastoma cells derived from conditional patched knockout mouse after 48 hrs by [3H]-thymidine incorporation assay; assay type: functional
Procedure, shortened: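 Primary tumour cells from Math1-Cre;Ptc fl/fl medulloblastoma were isolated and cultured in vitro, then incubated with analogue for 48 h in a proliferation assay. GI50 is mean ± SEM of at least two separate experiments performed in triplicate.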

Row | Activity [1] [%] | IC50 [3] [nM] | Activity [4] [%] | IC50 [5] [nM] | EC50 [6] [nM] | solubility kinetic [7] [µg/mL] | solubility kinetic [8] [µg/mL] | CLH [9] | half-life at 1 µM ([10]; liver microsomes) [min] | GI50 [11] [nM] | half-life at 1 µM ([10]; microsomes) [min] | Compound | % Gli1 activity [2] [%]
1 | 2.4 |  |  |  |  |  |  |  |  |  |  | COc1ccc(N[C@H]2CCC[C@]3(C)[C@@H]([C@H](C)CCCC(C)C)CC[C@@H]23)cc1 | 73
2 | 24 | 300 | 1.1 | 3100 |  |  |  |  |  |  |  | CC(C)CCC[C@@H](C)[C@H]1CC[C@H]2[C@@H](NCc3ccc(O)cc3)CCC[C@]12C | 4.6
3 | 27 | 700 | 2400 | 1100 | 600 | 0.12 (≈ 0.299 µM) | 0.06 (≈ 0.149 µM) | 16 | 43 |  |  | COC(C)(C)CCC[C@@H](C)[C@H]1CC[C@H]2[C@H](CNc3cccc(O)c3)CCC[C@]12C | 3.7
4 | 89 | 600 | 11000 | 2300 | 700 | 0.014 (≈ 0.0361 µM) | 0.017 (≈ 0.0439 µM) | < 3 | > 231 |  |  | COC(C)(C)CCC[C@@H](C)[C@H]1CC[C@H]2[C@@H](Nc3cccc(O)c3)CCC[C@]12C | 3.3
5 | 6.1 |  |  |  |  |  |  |  |  |  |  | CC(C)CCC[C@@H](C)[C@H]1CC[C@H]2[C@@H](Nc3ccc4c(c3)OCO4)CCC[C@]12C | 110
6 | 27000 | 400 | > 30000 | 1600 | 400 | 0.031 (≈ 0.077 µM) | 0.048 (≈ 0.119 µM) | 15 | 47 | > 10000 |  | C[C@H](CCCC(C)(C)O)[C@H]1CC[C@H]2[C@@H](OC(=O)c3cccc(O)c3)CCC[C@]12C | 2.9
7 | 34 | 1300 | 8.4 | 1700 | > 10000 |  |  |  |  | 1600 |  | C[C@H](CCCC(C)(C)O)[C@H]1CC[C@H]2[C@H](CNc3cccc(O)c3)CCC[C@]12C | 4.1
8 |  |  |  |  |  | 0.68 (≈ 1.76 µM) | 0.27 (≈ 0.7 µM) | < 3 | > 231 |  |  | CC(C)CCC[C@@H](C)[C@H]1CC[C@H]2[C@@H](NC(=O)c3cccc(O)c3)CCC[C@]12C | 
9 |  |  |  |  |  | 0.67 (≈ 1.73 µM) | 0.16 (≈ 0.414 µM) | < 3 | > 231 | > 10000 |  | CC(C)CCC[C@@H](C)[C@H]1CC[C@H]2[C@@H](OC(=O)c3cccc(O)c3)CCC[C@]12C | 
10 | 6.1 | 500 | 140 | 400 | 1300 |  |  |  |  |  |  | C[C@H](CCCC(C)(C)O)[C@H]1CC[C@H]2[C@H](CNc3ccc(O)cc3)CCC[C@]12C | 5.6
11 | 14 | 1000 | 14 | 1600 | > 10000 | 0.0023 (≈ 0.00552 µM) | 0.0027 (≈ 0.00648 µM) | 15 |  |  | 49 | COC(C)(C)CCC[C@@H](C)[C@H]1CC[C@H]2[C@@H](OC(=O)c3cccc(O)c3)CCC[C@]12C | 0.7
12 | 1.2 |  |  |  |  |  |  |  |  |  |  | CC(C)CCC[C@@H](C)[C@H]1CC[C@H]2[C@@H](Nc3ccccc3)CCC[C@]12C | 98
13 |  |  |  |  |  | 0.00026 (≈ 0.000727 µM) | 0.00075 (≈ 0.0021 µM) | < 3 | > 231 | 2100 |  | CC(C)CCC[C@@H](C)[C@H]1CC[C@H]2[C@H](Nc3ccc(O)cc3)CCC[C@]12C | 
14 | 1.9 |  |  |  |  |  |  |  |  |  |  | COc1cccc(N[C@H]2CCC[C@]3(C)[C@@H]([C@H](C)CCCC(C)C)CC[C@@H]23)c1 | 110
15 | > 30000 | 100 | > 30000 | 1300 | 100 |  |  |  |  | 5300 |  | C[C@H](CCCC(C)(C)O)[C@H]1CC[C@H]2[C@@H](Nc3cccc(O)c3)CCC[C@]12C | 5.9
